# Results: PubChem BioAssay
# Activity calls are given as the source filed them.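 How the source made its calls, unless noted: active means mean duplicate potentiation above the buffer control mean plus 5 SD of buffer wells; inactive means the rest.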
# Assays:
# [1] = thallium flux activation in parental CHO cells, counter-screen for KCNQ1 potentiator project (AID 493006;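 active means duplicate-averaged activation above buffer control mean plus 5 SD of those controls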;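 on activation: fluorescence ratio of max minus min over baseline after K+ and Tl+ depolarization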); conditions: parental CHO-K1 cells, FluxOR thallium flux, at 10 µM; hits give high values
# How it was run: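 Assay system: parental CHO-K1 cells lacking KCNQ1, loaded with FluxOR thallium dye; timing: dye 90 min RT, compound 20 min RT; signal: kinetic thallium-flux fluorescence; repeats: duplicate wells per compound, percent values averaged; benchmarks: buffer and R-L3 controls; reagent: Potassium/thallium depolarization pulse; read-out: fluorescence change ratio scaled 0% buffer, 100% R-L3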
# [2] = biological target: Potassium voltage-gated channel subfamily KQT member 1 (Homo sapiens) (UniProt P51787); experiment: KCNQ1 potassium channel potentiators, confirmation, FluxOR thallium flux, CHO cells, duplicates (AID 493007;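 active means potentiation averaged over duplicate wells exceeding buffer-only control mean by more than 3 SD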;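 on outcome: cells depolarized by a potassium plus thallium sulfate stimulus after compound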); conditions: KCNQ1 cell line, FluxOR thallium flux fluorescence, at 10 µM; hits give high values, % of reference activator effect, buffer zero
# Potassium voltage-gated channel subfamily KQT member 1 (Homo sapiens), sequence (P51787 whole entry, looked up): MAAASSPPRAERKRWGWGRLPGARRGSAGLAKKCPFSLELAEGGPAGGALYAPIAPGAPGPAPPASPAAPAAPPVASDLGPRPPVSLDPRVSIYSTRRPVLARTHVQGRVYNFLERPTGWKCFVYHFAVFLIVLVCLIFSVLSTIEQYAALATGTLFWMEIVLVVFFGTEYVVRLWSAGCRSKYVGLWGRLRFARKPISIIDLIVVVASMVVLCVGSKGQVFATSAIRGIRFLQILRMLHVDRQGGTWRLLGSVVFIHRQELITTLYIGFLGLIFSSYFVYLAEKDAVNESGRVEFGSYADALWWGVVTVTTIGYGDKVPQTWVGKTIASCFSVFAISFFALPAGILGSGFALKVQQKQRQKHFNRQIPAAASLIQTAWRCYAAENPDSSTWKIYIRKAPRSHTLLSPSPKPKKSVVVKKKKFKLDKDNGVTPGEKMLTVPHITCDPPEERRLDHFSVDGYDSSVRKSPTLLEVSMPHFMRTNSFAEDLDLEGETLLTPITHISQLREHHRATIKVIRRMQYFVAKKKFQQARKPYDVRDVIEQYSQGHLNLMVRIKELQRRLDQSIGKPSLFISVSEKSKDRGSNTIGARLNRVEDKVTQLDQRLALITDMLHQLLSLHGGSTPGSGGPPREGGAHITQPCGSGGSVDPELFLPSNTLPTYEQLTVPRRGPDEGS
# How it was run: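 material = CHO cells stably expressing the KCNQ1 potassium channel | repeats = duplicate wells per compound | measure = percent activation between buffer and R-L3 responses | signal = FluxOR thallium-flux fluorescence, kinetic read | schedule = FluxOR dye loading 90 min, compound exposure 20 min, room temperature | control set = buffer and R-L3 controls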
# [3] = biological target: Potassium voltage-gated channel subfamily KQT member 2 (Rattus norvegicus) (UniProt O88943); experiment: rat KCNQ2 channel potentiation, selectivity assay for KCNQ1 potentiator project, KCNQ2-CHO-K1 cells (AID 493009); conditions: FluxOR thallium flux fluorescence, at 10 µM; hits give high values, scaled: buffer 0, activator control 100;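 further: assay conditions were tuned for KCNQ1 rather than KCNQ2 modulators; signal is max minus min fluorescence divided by baseline after thallium stimulus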
# Potassium voltage-gated channel subfamily KQT member 2 (Rattus norvegicus), sequence (O88943 whole entry, looked up): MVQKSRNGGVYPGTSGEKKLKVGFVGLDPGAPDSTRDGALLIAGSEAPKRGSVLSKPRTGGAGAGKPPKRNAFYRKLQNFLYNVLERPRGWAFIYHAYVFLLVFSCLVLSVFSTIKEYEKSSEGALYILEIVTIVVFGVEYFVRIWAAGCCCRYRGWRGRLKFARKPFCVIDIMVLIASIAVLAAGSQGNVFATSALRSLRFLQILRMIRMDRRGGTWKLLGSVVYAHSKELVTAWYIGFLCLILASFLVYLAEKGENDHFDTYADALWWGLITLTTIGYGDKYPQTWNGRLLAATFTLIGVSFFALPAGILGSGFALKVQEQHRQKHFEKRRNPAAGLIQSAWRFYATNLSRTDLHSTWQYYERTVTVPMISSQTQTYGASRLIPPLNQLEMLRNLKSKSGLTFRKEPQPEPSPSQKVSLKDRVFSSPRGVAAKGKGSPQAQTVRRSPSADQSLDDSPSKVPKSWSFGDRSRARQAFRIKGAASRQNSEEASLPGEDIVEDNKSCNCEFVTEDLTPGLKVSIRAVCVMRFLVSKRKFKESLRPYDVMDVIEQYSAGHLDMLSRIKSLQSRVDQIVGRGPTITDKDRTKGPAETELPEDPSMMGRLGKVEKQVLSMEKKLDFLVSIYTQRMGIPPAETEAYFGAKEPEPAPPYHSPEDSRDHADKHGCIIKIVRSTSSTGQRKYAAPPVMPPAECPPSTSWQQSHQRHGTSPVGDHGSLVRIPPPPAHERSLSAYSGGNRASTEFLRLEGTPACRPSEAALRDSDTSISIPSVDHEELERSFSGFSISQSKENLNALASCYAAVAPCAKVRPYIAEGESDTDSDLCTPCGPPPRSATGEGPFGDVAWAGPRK
# [4] = biological target: Potassium voltage-gated channel subfamily KQT member 1 (Homo sapiens) (UniProt P51787); experiment: KCNQ1 channel current potentiators, confirmation, orthogonal assay for KCNQ1 potentiator project, IonWorks patch clamp, KCNQ1-CHO cells (AID 493184;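 active means current rise at least 3 SD above the untreated control mean in each of two repeat wells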;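 on current potentiation: percent change of the same well's current before compound addition so 0% = no change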); conditions: automated patch clamp current, at 10 µM; hits give high values
# How it was run: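 Assay system – CHO cells carrying KCNQ1 · Medium – pH 7.4 external bath · Probe or stimulus – depolarizing pulse to +40 mV from -90 mV · Compound dosing – one dose, 10 µM final · Measured by – automated perforated-patch electrophysiology · Measure – % potentiation of steady-state current relative to pre-compound · Repeats – two replicates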
Compound,outcome [1],outcome [2],outcome [3],outcome [4],potentiation [2],activation [1],potentiation [3],current potentiation [4]
COc1ccc(CCN=C(N)NS(=O)(=O)c2ccc(F)cc2)cc1OC,inactive,inactive,inactive,inactive,–,–,–,–
Fc1ccc(/C=N/NC(=S)Nc2ccc(Cl)cc2)cc1F,inactive,inactive,inactive,inactive,–,–,–,–
CCOc1cc(CNCCCN2CCOCC2)ccc1OCC(=O)NC(C)(C)C,inactive,inactive,inactive,inactive,–,–,–,–
Cc1ccccc1Cn1c(O)c(N=NC(=S)Nc2ccccc2F)c2ccccc21,inactive,–,inactive,inactive,36% (active),–,–,–
O=C(ONC1=NCCCCC1)c1ccc(Cl)cc1,inactive,inactive,inactive,inactive,–,–,–,–
COc1ccc(CN2CCCC(CNC(=O)c3ccc(F)cc3)C2)c(C)c1C (stereo not given),inactive,inactive,inactive,inactive,–,–,–,–
CC(=O)c1c(NC(=O)c2ccccc2)[nH]c(-c2ccccc2)nc1=S,–,–,–,inactive,67% (active),230% (active),236% (active),–
Cc1c(-c2ccccc2)sc2nc[nH]c(=S)c12,–,–,–,inactive,130% (active),307% (active),304% (active),–
O=C(COc1ccccc1[N+](=O)[O-])Nc1cccnc1,–,–,–,inactive,41.5% (active),186% (active),172% (active),–
Cc1ccc(C(=O)N/N=C(/CC(=O)c2cccs2)C(F)(F)F)cc1,–,–,–,inactive,66.5% (active),234% (active),246% (active),–
CCNc1nc(NCC)n2c(SCC(=O)Nc3ccc(F)cc3)nnc2n1,inactive,inactive,inactive,inactive,–,–,–,–
Nc1c(-c2ccccc2)cnc2c(-c3ccccc3)cnn12,inactive,inactive,inactive,inactive,–,–,–,–
S=c1sc2c(Cl)ncnc2n1-c1ccccc1,–,–,–,inactive,146% (active),302% (active),364% (active),–
CN1CCN(c2ccccc2NC(=S)NC(=O)c2cc3ccccc3o2)CC1,inactive,inactive,inactive,inactive,–,–,–,–
CCCCN(CCCC)C(=S)NC(=O)c1ccccc1Cl,–,–,–,inactive,238% (active),556% (active),542% (active),–
CCCn1c(N)c(C(=O)CSc2nc(C)nc3sc(C)c(C)c23)c(=O)[nH]c1=O,–,–,–,inactive,23% (active),166% (active),194% (active),–
S=c1[nH]cc(Cc2ccccc2)s1,–,–,–,inactive,28.5% (active),205% (active),216% (active),–
CCCCc1nc2sc3c(SCCN(C)C)ncnc3c2c2c1CCC2,–,–,–,inactive,122% (active),207% (active),183% (active),–
O=C1CC(c2ccccc2)CC(O)=C1C=Nc1ccc(O)cc1 (stereo not given),inactive,inactive,inactive,inactive,–,–,–,–
O=C(CSc1cccc[n+]1[O-])c1cc(Cl)ccc1Cl,inactive,inactive,inactive,inactive,–,–,–,–

Compound,outcome [1],outcome [2],outcome [3],outcome [4],potentiation [2],activation [1],potentiation [3],current potentiation [4]
O=c1c2ccc(Cl)cc2[nH]c(=S)n1CCC1=CCCCC1,–,–,–,inactive,48.5% (active),156% (active),166% (active),–
OCCN1CCN(C2CCC(c3ccc(F)cc3)c3ccc(F)cc32)CC1 (stereo not given),inactive,inactive,inactive,inactive,–,–,–,–
N#Cc1ccccc1Oc1ccccc1C=O,–,–,–,inactive,39.5% (active),143% (active),160% (active),–
CC(C)(C)C(=O)NC(=S)NNC(=O)c1ccc(Cl)cc1Cl,inactive,–,–,inactive,52% (active),–,171% (active),–
O=c1cc(-c2c(F)c(F)c(F)c(F)c2F)oc2ccccc12,inactive,inactive,inactive,inactive,–,–,–,–
COc1ccc(/C=C2\SC(=S)N(NS(=O)(=O)c3ccc(C)cc3)C2=O)c(OC)c1,–,–,–,–,77.5% (active),138% (active),261% (active),20.6% (active)
O=C(NC(=S)N1CCN(C/C=C/c2ccccc2)CC1)c1c(F)cccc1F,–,–,inactive,inactive,28.5% (active),139% (active),–,–
O=C(CSc1nnc(SCc2cccc3ccccc23)s1)c1ccc2c(c1)OCO2,–,inactive,inactive,inactive,–,163% (active),–,–
CC1Cc2ccccc2N1C(=S)NC(=O)c1ccc(Cl)cc1Cl (stereo not given),–,–,–,inactive,91.5% (active),214% (active),248% (active),–
S=c1[nH]c(-c2ccccc2)cn1/N=C/c1cccc2ccccc12,–,–,–,inactive,65.5% (active),174% (active),184% (active),–
Cc1ccc(C(=O)Nc2nc(-c3ccccc3)c(-c3ccccc3)o2)cc1,–,–,–,inactive,92.5% (active),201% (active),248% (active),–
COc1ccc(-n2nnnc2-c2ccccc2)cc1,inactive,inactive,inactive,inactive,–,–,–,–
CCCc1cc(=O)n2[nH]cc(-c3ccc(Cl)cc3)c2n1,–,–,–,inactive,36% (active),168% (active),164% (active),–
CCOC(=O)/C(=C\c1cccnc1)C(=O)c1cc(C(C)=O)c(Nc2ccccc2)s1,inactive,inactive,inactive,inactive,–,–,–,–
CCCCN1C=CC(=C2C(=O)c3ccccc3C2=O)C=C1,inactive,inactive,inactive,inactive,–,–,–,–
C=CCSc1nc2sc3c(c2c(=O)n1CC)CCc1ccccc1-3,–,–,–,inactive,91% (active),160% (active),192% (active),–
O=C(NC(=S)N1CCN(c2c(Cl)cccc2[N+](=O)[O-])CC1)c1cccs1,–,–,–,inactive,156% (active),236% (active),375% (active),–
CCSC(=S)c1c(C)[nH]n(-c2ccccc2)c1=O,–,–,–,inactive,30% (active),164% (active),184% (active),–
CCC(Oc1ccc(Cl)cc1)C(=O)N1CC(=O)Nc2ccccc21 (stereo not given),inactive,inactive,inactive,inactive,–,–,–,–
Cc1sc2ncnc(SCC(=O)NC(=O)c3cccn3C)c2c1C,–,–,–,inactive,28.5% (active),170% (active),201% (active),–

Compound,outcome [1],outcome [2],outcome [3],outcome [4],potentiation [2],activation [1],potentiation [3],current potentiation [4]
COc1ccc(NC2=NC3(CCCCC3)N=C(N)N2)cc1,inactive,inactive,inactive,inactive,–,–,–,–
Cc1nn(-c2ccccc2)c2nc(C(Cl)(Cl)Cl)[nH]c(=O)c12,–,inactive,inactive,inactive,–,145% (active),–,–
O=S(=O)(c1cc(F)cc(F)c1)N1CCN(c2ncccn2)CC1,inactive,inactive,inactive,inactive,–,–,–,–
C=CCN(CC=C)C(=S)NC(=O)c1ccc(OC)c(Br)c1,–,–,–,inactive,199% (active),506% (active),474% (active),–
COCCN1CCCC(CNCc2cn(C)nc2-c2ccc(Oc3ccccc3)cc2)C1 (stereo not given),inactive,inactive,inactive,inactive,–,–,–,–
COc1ccc(OCC(=O)N2CCCC2=O)c([N+](=O)[O-])c1,inactive,inactive,inactive,inactive,–,–,–,–
CCCCn1c(N)c(N(CC)C(=O)CSCc2c(C)noc2C)c(=O)[nH]c1=O,inactive,inactive,inactive,inactive,–,–,–,–
COC(=O)C1C(=O)c2c([nH]c(C(=O)OCCSC)c2C)CC1C (stereo not given),inactive,inactive,inactive,inactive,–,–,–,–
CC(=O)N1N=C(c2ccccc2OC(=O)/C=C/c2ccccc2)CC1c1ccccc1 (stereo not given),inactive,inactive,inactive,inactive,–,–,–,–
COc1cc(NS(=O)(=O)c2ccc(NC(=S)NC(=O)c3sc4cc(F)ccc4c3Cl)cc2)nc(OC)n1,–,inactive,inactive,inactive,–,144% (active),–,–
CC(Oc1ccc(Cl)cc1Cl)C(=O)NC(=S)N1CCc2ccccc21 (stereo not given),–,–,–,inactive,120% (active),151% (active),172% (active),–
CCOC(=O)c1ccc(Nc2nc(N3CCOCC3)nc(N3CCOCC3)n2)cc1,inactive,inactive,inactive,inactive,–,–,–,–
CCOC(=O)Cn1c2ccccc2c2nc3ccccc3nc21,inactive,inactive,inactive,inactive,–,–,–,–
CCOC(=O)C(=Cc1cc(=O)c(OC)co1)C(=O)OCC,inactive,inactive,inactive,inactive,–,–,–,–
O=C(c1ccccc1)N1CCC(CC2CC(c3ccc(Cl)cc3)=NO2)(C(=O)NCC2CCCCC2)CC1 (stereo not given),inactive,inactive,inactive,inactive,–,–,–,–
O=c1[nH]cc(-c2ccccc2)c(=O)[nH]1,inactive,inactive,inactive,inactive,–,–,–,–
C=CCn1c(SCN2C(=O)c3ccccc3C2=O)nc2ccc(Cl)cc2c1=O,–,inactive,inactive,inactive,–,152% (active),–,–
N=c1ccn(CC(=O)c2ccc(-c3ccccc3)cc2)cc1,inactive,inactive,inactive,inactive,–,–,–,–
C=CCn1c(O)c(N=NC(=S)Nc2ccccc2F)c2ccccc21,–,–,–,inactive,212% (active),352% (active),416% (active),–
CCn1nnc2cc(C(=O)Nc3cc(S(C)(=O)=O)ccc3Cl)ccc21,inactive,inactive,inactive,inactive,–,–,–,–
